According to ChEMBL document CHEMBL2203229, “Structure Activity Relationship Study of the Cleistriosides and Cleistetrosides for Antibacterial/Anticancer Activity” (ACS Med Chem Lett, 2012):
pIC50: −log10 of the molar value. Values after ≈ are worked out from the molar mass of the structure shown. Active and inactive are the calls of the source. The rule behind the calls is not given here.

Key:
MDA-MB-435 [1] = assay: Growth inhibition of human MDA-MB-435 cells at 10 uM after 48 hrs by sulforhodamine B assay; format: functional, cell-based
NCI-H460 [2] = assay: Growth inhibition of human NCI-H460 cells at 10 uM after 48 hrs by sulforhodamine B assay; format: functional, cell-based
CAKI-1 [3] = assay: Growth inhibition of human CAKI-1 cells at 10 uM after 48 hrs by sulforhodamine B assay; format: functional, cell-based
NCI/ADR-RES = assay: Growth inhibition of human NCI-ADR-RES cells at 10 uM after 48 hrs by sulforhodamine B assay; format: functional, cell-based
SR [4] = assay: Growth inhibition of human SR cells at 10 uM after 48 hrs by sulforhodamine B assay; format: functional, cell-based
RPMI-8226 [5] = assay: Growth inhibition of human RPMI8226 cells at 10 uM after 48 hrs by sulforhodamine B assay; format: functional, cell-based
HCT-15 [6] = assay: Growth inhibition of human HCT15 cells at 10 uM after 48 hrs by sulforhodamine B assay; format: functional, cell-based
Escherichia coli [7] = assay: Antibacterial activity against Escherichia coli K-12 MG1655 assessed as growth inhibition after 16 hrs by broth dilution method; format: functional; conditions: K-12 substr. MG1655, 16 h
In short: (§1)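 Strains grown overnight in LB, diluted 10-fold, shaken at 37 °C for 45 min–1 h (~10⁸ CFU/mL), then diluted ~1000-fold to ~10⁵ CFU/mL. Broth dilution in LB: 20 mM DMSO stocks, 1:2 serial dilutions giving seven concentrations, inoculum added 1:1. OD600 read with shaking.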

PC-3 [8] = assay: Growth inhibition of human PC3 cells at 10 uM after 48 hrs by sulforhodamine B assay; format: functional, cell-based
NCI-H460 [9] = assay: Cytotoxicity against human NCI-H460 cells assessed as inhibition of cell viability by MTT assay; format: functional, cell-based
In short: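 NCI-H460 cells in RPMI 1640 with 10% FBS and 2 mM glutamine at 37 °C, 5% CO₂. Seeded at 10,000 cells/well for 12 h, then dosed in 1% FBS medium (DMSO below 0.1% final). MTT (10 µL of 5 mg/mL) for 4 h, formazan dissolved in DMSO for 45 min, absorbance at 562 nm. Triplicate wells, at least three runs (N = 9).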

SNB-75 [10] = assay: Growth inhibition of human SNB75 cells at 10 uM after 48 hrs by sulforhodamine B assay; format: functional, cell-based
A549 [11] = assay: Growth inhibition of human A549 cells at 10 uM after 48 hrs by sulforhodamine B assay; format: functional, cell-based
MCF7 [12] = assay: Growth inhibition of human MCF7 cells at 10 uM after 48 hrs by sulforhodamine B assay; format: functional, cell-based
HT-29 [13] = assay: Growth inhibition of human HT-29 cells at 10 uM after 48 hrs by sulforhodamine B assay; format: functional, cell-based
Escherichia coli [14] = assay: Antibacterial activity against Escherichia coli K-12 BAS901 harboring genetically modified imp-4213, zab4292::Tn5 assessed as growth inhibition after 16 hrs by broth dilution method; format: functional; conditions: K-12 BAS901, 16 h
In short: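 Kanamycin-resistant strain grown overnight in LB with kanamycin 50 µg/mL, diluted 10-fold, then shaken at 37 °C for 45 min–1 h (~10⁸ CFU/mL). Diluted ~1000-fold to 10⁵ CFU/mL in LB. DMSO stocks (20 mM) prepared as 4X working solutions in LB. Seven 1:2 serial dilutions mixed with equal-volume inoculum. OD600 read with shaking.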

SF-539 [15] = assay: Growth inhibition of human SF539 cells at 10 uM after 48 hrs by sulforhodamine B assay; format: functional, cell-based
DU-145 [16] = assay: Growth inhibition of human DU145 cells at 10 uM after 48 hrs by sulforhodamine B assay; format: functional, cell-based
BT-549 [17] = assay: Growth inhibition of human BT549 cells at 10 uM after 48 hrs by sulforhodamine B assay; format: functional, cell-based
SK-MEL-5 [18] = assay: Growth inhibition of human SK-MEL-5 cells at 10 uM after 48 hrs by sulforhodamine B assay; format: functional, cell-based
A498 [19] = assay: Growth inhibition of human A498 cells at 10 uM after 48 hrs by sulforhodamine B assay; format: functional, cell-based
OVCAR-3 [20] = assay: Growth inhibition of human OVCAR3 cells at 10 uM after 48 hrs by sulforhodamine B assay; format: functional, cell-based
[21] = Antibacterial activity against Bacillus subtilis JH642 containing trpC2 pheA1 assessed as growth inhibition after 16 hrs by broth dilution method; format: functional, Bacillus subtilis subsp. subtilis str. JH642; in short: as §1
SNB-75 [22] = assay: Growth inhibition of human SNB75 cells after 48 hrs by sulforhodamine B assay; format: functional; conditions: SNB-75, 48 h
In short: (§2)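 Cells in RPMI 1640 with 5% FBS, plated at 5,000–40,000/well and grown 24 h. Time-zero plates fixed with TCA. Five drug concentrations, 48 h at 37 °C, 5% CO₂. Fixation with TCA (10% final for adherent lines; 16% final for suspension lines), staining with 0.4% SRB, reading at 515 nm. GI50 is the concentration giving a 50% reduction in net protein increase relative to time zero.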

DU-145 [23] = assay: Growth inhibition of human DU145 cells after 48 hrs by sulforhodamine B assay; format: functional; conditions: DU-145, 48 h; in short: as §2
RPMI-8226 [24] = assay: Growth inhibition of human RPMI8226 cells after 48 hrs by sulforhodamine B assay; format: functional; conditions: RPMI-8226, 48 h; in short: as §2
HT-29 [25] = assay: Growth inhibition of human HT-29 cells after 48 hrs by sulforhodamine B assay; format: functional; conditions: HT-29, 48 h; in short: as §2
CAKI-1 [26] = assay: Growth inhibition of human CAKI-1 cells after 48 hrs by sulforhodamine B assay; format: functional; conditions: CAKI-1, 48 h; in short: as §2
NCI-H460 [27] = assay: Growth inhibition of human NCI-H460 cells after 48 hrs by sulforhodamine B assay; format: functional; conditions: NCI-H460, 48 h; in short: as §2
[28] = Growth inhibition of human NCI-ADR-RES cells after 48 hrs by sulforhodamine B assay; format: functional; in short: as §2
SR [29] = assay: Growth inhibition of human SR cells after 48 hrs by sulforhodamine B assay; format: functional; in short: as §2
A498 [30] = assay: Growth inhibition of human A498 cells after 48 hrs by sulforhodamine B assay; format: functional; conditions: A498, 48 h; in short: as §2
OVCAR-3 [31] = assay: Growth inhibition of human OVCAR3 cells after 48 hrs by sulforhodamine B assay; format: functional; conditions: OVCAR-3, 48 h; in short: as §2
SF-539 [32] = assay: Growth inhibition of human SF539 cells after 48 hrs by sulforhodamine B assay; format: functional; conditions: SF-539, 48 h; in short: as §2
MCF7 [33] = assay: Growth inhibition of human MCF7 cells after 48 hrs by sulforhodamine B assay; format: functional; conditions: MCF7, 48 h; in short: as §2
HCT-15 [34] = assay: Growth inhibition of human HCT15 cells after 48 hrs by sulforhodamine B assay; format: functional; conditions: HCT-15, 48 h; in short: as §2
A549 [35] = assay: Growth inhibition of human A549 cells after 48 hrs by sulforhodamine B assay; format: functional; conditions: A549, 48 h; in short: as §2
MDA-MB-435 [36] = assay: Growth inhibition of human MDA-MB-435 cells after 48 hrs by sulforhodamine B assay; format: functional; conditions: MDA-MB-435, 48 h; in short: as §2
PC-3 [37] = assay: Growth inhibition of human PC3 cells after 48 hrs by sulforhodamine B assay; format: functional; conditions: PC-3, 48 h; in short: as §2
BT-549 [38] = assay: Growth inhibition of human BT549 cells after 48 hrs by sulforhodamine B assay; format: functional; conditions: BT-549, 48 h; in short: as §2
SK-MEL-5 [39] = assay: Growth inhibition of human SK-MEL-5 cells after 48 hrs by sulforhodamine B assay; format: functional; conditions: SK-MEL-5, 48 h; in short: as §2

SMILES | growth inhibition (GI) (MDA-MB-435 [1]) | growth inhibition (GI) (NCI-H460 [2]) | growth inhibition (GI) (CAKI-1 [3]) | growth inhibition (GI) (NCI/ADR-RES) | growth inhibition (GI) (SR [4]) | growth inhibition (GI) (RPMI-8226 [5]) | growth inhibition (GI) (HCT-15 [6]) | MIC (Escherichia coli [7]) [µM] | growth inhibition (GI) (PC-3 [8]) | pIC50 (NCI-H460 [9]) | growth inhibition (GI) (SNB-75 [10]) | growth inhibition (GI) (A549 [11]) | growth inhibition (GI) (MCF7 [12]) | growth inhibition (GI) (HT-29 [13]) | MIC (Escherichia coli [14]) [µM] | growth inhibition (GI) (SF-539 [15]) | growth inhibition (GI) (DU-145 [16]) | growth inhibition (GI) (BT-549 [17]) | growth inhibition (GI) (SK-MEL-5 [18]) | MIC [21] [µM] | further results
CCCCCCCCCCCCO[C@@H]1O[C@@H](C)[C@H](O[C@@H]2O[C@@H](C)[C@H](OC(C)=O)[C@@H](O[C@@H]3O[C@@H](C)[C@H](OC(C)=O)[C@@H](O[C@@H]4O[C@@H](C)[C@H](O)[C@@H](O)[C@H]4O)[C@H]3OC(C)=O)[C@H]2O)[C@@H](O)[C@H]1O | inactive | inactive | inactive | inactive | inactive | inactive | inactive | > 64 | inactive | 4.91 | inactive | inactive | inactive | inactive | > 64 | inactive | inactive | inactive | inactive | 8 (≈ 7.18 µg/mL) | growth inhibition (GI) (A498 [19]): inactive; growth inhibition (GI) (OVCAR-3 [20]): inactive
CCCCCCCCCCCCO[C@@H]1O[C@@H](C)[C@H](O[C@@H]2O[C@@H](C)[C@H](OC(C)=O)[C@@H](O[C@@H]3O[C@@H](C)[C@H](O)[C@@H](O[C@@H]4O[C@@H](C)[C@H](OC(C)=O)[C@@H](O)[C@H]4O)[C@H]3OC(C)=O)[C@H]2O)[C@@H](O)[C@H]1O | inactive | inactive | inactive | inactive | inactive | inactive | inactive | > 64 | inactive | 4.78 | inactive | inactive | inactive | inactive | 16 (≈ 14.4 µg/mL) | inactive | inactive | inactive | inactive | 8 (≈ 7.18 µg/mL) | growth inhibition (GI) (A498 [19]): inactive; growth inhibition (GI) (OVCAR-3 [20]): inactive
CCCCCCCCCCCCO[C@@H]1O[C@@H](C)[C@H](O[C@@H]2O[C@@H](C)[C@H](OC(C)=O)[C@@H](O[C@@H]3O[C@@H](C)[C@H](OC(C)=O)[C@@H](O[C@@H]4O[C@@H](C)[C@H](OC(C)=O)[C@@H](O)[C@H]4O)[C@H]3OC(C)=O)[C@H]2O)[C@@H](O)[C@H]1O |  |  |  |  |  |  |  | > 64 |  | 5.04 |  |  |  |  | > 64 |  |  |  |  | 4 (≈ 3.76 µg/mL) | GI50 (SNB-75 [22]): 1.36 µM; GI50 (DU-145 [23]): 7.92 µM; GI50 (RPMI-8226 [24]): 1.86 µM; GI50 (HT-29 [25]): 8.02 µM; GI50 (CAKI-1 [26]): 8.45 µM; GI50 (NCI-H460 [27]): 7.58 µM; GI50 [28]: 9.15 µM; GI50 (SR [29]): 1.45 µM; GI50 (A498 [30]): 7.57 µM; GI50 (OVCAR-3 [31]): 4.84 µM; GI50 (SF-539 [32]): 4.7 µM; GI50 (MCF7 [33]): 1.74 µM; GI50 (HCT-15 [34]): 7.54 µM; GI50 (A549 [35]): 9.47 µM; GI50 (MDA-MB-435 [36]): 6 µM; GI50 (PC-3 [37]): 5.3 µM; GI50 (BT-549 [38]): 8.46 µM; GI50 (SK-MEL-5 [39]): 1.76 µM
CCCCCCCCCCCCO[C@@H]1O[C@@H](C)[C@H](O[C@@H]2O[C@@H](C)[C@H](OC(C)=O)[C@@H](O[C@@H]3O[C@@H](C)[C@H](O)[C@@H](O[C@@H]4O[C@@H](C)[C@H](O)[C@@H](O)[C@H]4O)[C@H]3OC(C)=O)[C@H]2O)[C@@H](O)[C@H]1O | inactive | inactive | inactive | inactive | inactive | inactive | inactive | > 64 | inactive | 4.81 | inactive | inactive | inactive | inactive | 16 (≈ 13.7 µg/mL) | inactive | inactive | inactive | inactive | 8 (≈ 6.84 µg/mL) | growth inhibition (GI) (A498 [19]): inactive; growth inhibition (GI) (OVCAR-3 [20]): inactive
